Measured values reported in ChEMBL document CHEMBL1914291, “Ptilomycalin A inhibits laccase and melanization in Cryptococcus neoformans” (Bioorg Med Chem, 2011).
Activity calls are given as the source filed them. No cut-off for these calls is given here.

Tests used:
Cryptococcus neoformans [1] = test: Antimelanogenic activity in non-melanized Cryptococcus neoformans var. grubii assessed as inhibition of pigmentation at 0.5 ug/mL after 10 days by microtiter plate assay in presence of 1 mM catecholamine; type: functional
Outline: (§1)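 Overnight non-melanized culture diluted in fresh defined minimal medium to OD about 0.010–0.020. Cells were exposed to compound from DMSO stock in microtiter wells containing 1 mM catecholamine (epinephrine, dopamine or L-dopa) and grown 10 days at 30 °C. Melanization/pigmentation was scored visually against cell-only and DMSO controls.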

Cryptococcus neoformans [2] = test: Antimelanogenic activity in non-melanized Cryptococcus neoformans var. grubii assessed as inhibition of pigmentation at 200 ug/mL after 10 days by microtiter plate assay in presence of 1 mM catecholamine; type: functional
Outline: (§2)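 Broth assay in microtiter plates. An overnight culture of non-melanized C. neoformans var. grubii is diluted in fresh defined minimal medium to OD about 0.010–0.020. It is exposed to single sublethal concentrations (from DMSO; cells/DMSO control) in medium with 1 mM catecholamine (epinephrine, dopamine or L-dopa) at 30 °C. Pigmentation is scored visually at 10 days, with an additional check at 21 days.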

Cryptococcus neoformans [3] = test: Antimelanogenic activity in non-melanized Cryptococcus neoformans var. grubii assessed as inhibition of pigmentation at 0.0625 ug/mL after 10 days by microtiter plate assay in presence of 1 mM catecholamine; type: functional; outline: as §1
Cryptococcus neoformans [4] = test: Antifungal activity in Cryptococcus neoformans var. grubii assessed as clear halo diameter at 20 ug after 6 to 8 days by halo assay in presence of dopamine; type: functional; details: read-out: DIZ
Outline: (§3)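 Paper-disk diffusion halo assay on lawns of C. neoformans (MAT α; var. grubii H99 serotype A, var. gattii serotype B) in defined minimal medium agar with 1 mM catecholamine (L-dopa, dopamine or epinephrine). Compounds were dissolved in DMSO and applied to 6.5 mm disks, which were dried 3 h at RT. Plates were incubated at 30 °C for 6–8 days and the clear halo diameter was measured in mm.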

Cryptococcus gattii [5] = test: Antifungal activity in Cryptococcus neoformans var. gattii assessed as clear halo diameter at 2 ug after 6 days by halo assay in presence of 1 mM L-dopa; type: functional, Cryptococcus bacillisporus; outline: as §3
Cryptococcus gattii [6] = test: Antifungal activity in Cryptococcus neoformans var. gattii assessed as clear halo diameter at 20 ug after 6 to 8 days by halo assay in presence of dopamine; type: functional, Cryptococcus bacillisporus; details: read-out: DIZ; outline: as §3
Cryptococcus gattii [7] = test: Antifungal activity in Cryptococcus neoformans var. gattii assessed as clear halo diameter at 20 ug after 6 to 8 days by halo assay in presence of epinephrine; type: functional, Cryptococcus bacillisporus; details: read-out: DIZ; outline: as §3
Cryptococcus neoformans [8] = test: Antifungal activity in Cryptococcus neoformans var. grubii assessed as clear halo diameter at 2 ug after 6 days by halo assay in presence of 1 mM L-dopa; type: functional; outline: as §3
Cryptococcus neoformans [9] = test: Antifungal activity in Cryptococcus neoformans var. grubii assessed as clear halo diameter at 20 ug after 6 to 8 days by halo assay in presence of L-dopa; type: functional; details: read-out: DIZ; outline: as §3
Cryptococcus neoformans [10] = test: Antifungal activity in Cryptococcus neoformans var. grubii assessed as clear halo diameter at 20 ug after 6 to 8 days by halo assay in presence of epinephrine; type: functional; details: read-out: DIZ; outline: as §3
Cryptococcus gattii [11] = test: Antifungal activity in Cryptococcus neoformans var. gattii assessed as clear halo diameter at 20 ug after 6 to 8 days by halo assay in presence of L-dopa; type: functional, Cryptococcus bacillisporus; details: read-out: DIZ; outline: as §3
Cryptococcus gattii [12] = test: Antimelanogenic activity in Cryptococcus neoformans var. gattii assessed as halo diameter surrounded by non-melanized cells at 20 ug after 6 to 8 days by halo assay in presence of L-dopa; type: functional, Cryptococcus bacillisporus; details: read-out: DIZ
Outline: (§4)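 Paper-disk diffusion halo assay on a lawn of C. neoformans (MAT α; var. grubii H99 serotype A, var. gattii serotype B). Medium is defined minimal medium agar with 1 mM catecholamine (L-dopa, dopamine or epinephrine). Compound is delivered from DMSO stock onto 6.5 mm disks, which are dried 3 h at RT. Incubation is 30 °C for 6–8 days. The read-out is halo diameter (mm), with the halo checked for non-melanized cells.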

Cryptococcus neoformans [13] = test: Antimelanogenic activity in non-melanized Cryptococcus neoformans var. grubii assessed as inhibition of pigmentation at 0.8 ug/mL after 10 days by microtiter plate assay in presence of 1 mM catecholamine; type: functional; outline: as §2
Cryptococcus neoformans [14] = test: Antimelanogenic activity in non-melanized Cryptococcus neoformans var. grubii assessed as onset day of melanization at 0.6 uM by drop test assay in presence of 1 mM L-dopa (reference value: 6 days); type: functional
Outline: (§5)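 Drop test. C. neoformans culture at 10^7 cells/mL is dosed with compound at 0, 0.06, 0.2, 0.6 and 2 μM. It is dropped onto defined minimal medium plates with 1 mM L-dopa and incubated at 30 °C until melanization occurs. The read-out is the onset day of melanization.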

[15] = Inhibition of laccase in Cryptococcus neoformans var. grubii assessed as production of dopachrome using 100 uM epinephrine as substrate preincubated for 30 mins before substrate addition
Outline: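 Whole-cell laccase assay. C. neoformans var. grubii is grown in asparagine salts without glucose to raise laccase, then permeabilized with toluene-ethanol (1:4). Inhibitor (0–1 mM range) is preincubated for 30 min before adding 100 μM epinephrine. Dopachrome is read at 480 nm. IC50 is the mean of two experiments with SE; NaN3 is the positive control.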

Laccase [16] = molecular target: T1, Laccase (Trametes versicolor, UniProt O94222); test: Inhibition of Trametes versicolor laccase assessed as production of dopachrome using 200 uM dopamine as substrate preincubated for 30 mins before substrate addition
T1 sequence (O94222 whole entry): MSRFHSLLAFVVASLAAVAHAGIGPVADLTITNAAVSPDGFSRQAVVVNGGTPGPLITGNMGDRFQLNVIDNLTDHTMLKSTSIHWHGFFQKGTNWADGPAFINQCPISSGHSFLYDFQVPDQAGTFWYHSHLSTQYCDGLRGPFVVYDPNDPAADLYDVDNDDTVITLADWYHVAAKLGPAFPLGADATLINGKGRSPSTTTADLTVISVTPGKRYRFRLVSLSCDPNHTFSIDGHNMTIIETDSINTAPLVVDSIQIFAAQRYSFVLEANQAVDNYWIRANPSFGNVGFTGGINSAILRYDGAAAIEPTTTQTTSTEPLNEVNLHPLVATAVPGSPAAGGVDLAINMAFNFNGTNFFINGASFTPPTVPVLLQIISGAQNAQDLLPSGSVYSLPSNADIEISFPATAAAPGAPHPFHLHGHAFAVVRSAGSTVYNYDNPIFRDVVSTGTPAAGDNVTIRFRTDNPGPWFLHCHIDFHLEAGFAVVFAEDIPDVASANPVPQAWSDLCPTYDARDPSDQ
Outline: (§6)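 Cell-free assay with purified Trametes versicolor laccase. Inhibitor (0–1 mM range) is preincubated with the enzyme for 30 min before substrate is added. Substrates are epinephrine 100 μM, dopamine 200 μM or L-dopa 300 μM. Dopachrome formation is monitored colorimetrically at 480 nm. IC50 is taken from dose-response curves, mean of two experiments with SE; NaN3 is the positive control.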

Cryptococcus neoformans [17] = test: Antimelanogenic activity in Cryptococcus neoformans var. grubii assessed as halo diameter surrounded by non-melanized cells at 10 ug after 6 days by halo assay in presence of 1 mM L-dopa; type: functional; outline: as §4
Cryptococcus neoformans [18] = test: Antimelanogenic activity in Cryptococcus neoformans var. grubii assessed as halo diameter surrounded by non-melanized cells at 20 ug after 6 to 8 days by halo assay in presence of dopamine; type: functional; details: read-out: DIZ; outline: as §4
Cryptococcus gattii [19] = test: Antimelanogenic activity in Cryptococcus neoformans var. gattii assessed as halo diameter surrounded by non-melanized cells at 20 ug after 6 to 8 days by halo assay in presence of dopamine; type: functional, Cryptococcus bacillisporus; details: read-out: DIZ; outline: as §4
Cryptococcus gattii [20] = test: Antimelanogenic activity in Cryptococcus neoformans var. gattii assessed as halo diameter surrounded by non-melanized cells at 20 ug after 6 to 8 days by halo assay in presence of epinephrine; type: functional, Cryptococcus bacillisporus; details: read-out: DIZ; outline: as §4
[21] = tested on: Human immunodeficiency virus; test: Inhibition of DNA polymerase activity of HIV reverse transcriptase at 10 uM
Cryptococcus neoformans [22] = test: Antimelanogenic activity in non-melanized Cryptococcus neoformans var. grubii assessed as onset day of melanization at 0.06 uM by drop test assay in presence of 1 mM L-dopa (reference value: 6 days); type: functional; outline: as §5
Cryptococcus gattii [23] = test: Antimelanogenic activity in Cryptococcus neoformans var. gattii assessed as halo diameter surrounded by non-melanized cells at 10 ug after 6 days by halo assay in presence of 1 mM L-dopa; type: functional, Cryptococcus bacillisporus; outline: as §4
Cryptococcus neoformans [24] = test: Antimelanogenic activity in non-melanized Cryptococcus neoformans var. grubii assessed as inhibition of pigmentation at 0.8 ug/mL after 21 days by microtiter plate assay in presence of 1 mM catecholamine; type: functional; outline: as §2
Laccase [25] = molecular target: T1, Laccase; test: Inhibition of Trametes versicolor laccase assessed as production of dopachrome using 300 uM L-dopa as substrate preincubated for 30 mins before substrate addition; outline: as §6
Laccase [26] = molecular target: T1, Laccase; test: Inhibition of Trametes versicolor laccase assessed as production of dopachrome using 100 uM epinephrine as substrate preincubated for 30 mins before substrate addition; outline: as §6
Cryptococcus neoformans [27] = test: Antimelanogenic activity in Cryptococcus neoformans var. grubii assessed as halo diameter surrounded by non-melanized cells at 20 ug after 6 to 8 days by halo assay in presence of L-dopa; type: functional; details: read-out: DIZ; outline: as §4
Cryptococcus neoformans [28] = test: Antimelanogenic activity in non-melanized Cryptococcus neoformans var. grubii assessed as onset day of melanization at 2 uM by drop test assay in presence of 1 mM L-dopa (reference value: 6 days); type: functional; outline: as §5
Cryptococcus neoformans [29] = test: Antimelanogenic activity in non-melanized Cryptococcus neoformans var. grubii assessed as delay of melanization by drop test assay in presence of 1 mM L-dopa; type: functional; outline: as §5
Cryptococcus neoformans [30] = test: Antimelanogenic activity in Cryptococcus neoformans var. grubii assessed as halo diameter surrounded by non-melanized cells at 20 ug after 6 to 8 days by halo assay in presence of epinephrine; type: functional; details: read-out: DIZ; outline: as §4

Compound: Clc1ccc(COC(Cn2ccnc2)c2ccc(Cl)cc2Cl)c(Cl)c1 (centres undefined)
- Activity (Cryptococcus neoformans [1]): inactive

Compound: O=C(O)CNCP(=O)(O)O
- Activity (Cryptococcus neoformans [2]): inactive

Compound: C[C@@H]1[C@H](O)[C@@H](C)/C=C/C=C/C=C/C=C/C=C/C=C/C=C/[C@H](O[C@@H]2O[C@H](C)[C@@H](O)[C@H](N)[C@@H]2O)C[C@@H]2O[C@](O)(C[C@@H](O)C[C@@H](O)[C@H](O)CC[C@@H](O)C[C@@H](O)CC(=O)O[C@H]1C)C[C@H](O)[C@H]2C(=O)O [AMPHOTERICIN B]
- Activity (Cryptococcus neoformans [3]): inactive
- zone of inhibition at 20 µg/disc (Cryptococcus neoformans [4]): 18 mm
- diameter of the inhibition zone (DIZ) (Cryptococcus gattii [5]): 10 mm
- zone of inhibition at 20 µg/disc (Cryptococcus gattii [6]): 22 mm
- zone of inhibition at 20 µg/disc (Cryptococcus gattii [7]): 18 mm
- diameter of the inhibition zone (DIZ) (Cryptococcus neoformans [8]): 15.5 mm
- zone of inhibition at 20 µg/disc (Cryptococcus neoformans [9]): 21 mm
- zone of inhibition at 20 µg/disc (Cryptococcus neoformans [10]): 18 mm
- zone of inhibition at 20 µg/disc (Cryptococcus gattii [11]): 17 mm

Compound: CC[C@H]1CCCC[C@@]2(C[C@@H]3CC[C@@H]4[C@H](C(=O)OCCCCCCCCCCCCCCCC(=O)N(CCCN)CCCCN)[C@]5(CCC[C@@H](C)O5)NC(=[N+]34)N2)O1.[Cl-] [PTILOMYCALIN A]
- zone of inhibition at 20 µg/disc (Cryptococcus gattii [12]): 17 mm
- Activity (Cryptococcus neoformans [13]): Active
- Time (Cryptococcus neoformans [14]): 20 days
- IC50 [15]: 7.3 µM
- IC50 (Laccase [16]): 4.9 µM
- diameter of the inhibition zone (DIZ) (Cryptococcus neoformans [17]): 13.5 mm
- zone of inhibition at 20 µg/disc (Cryptococcus neoformans [18]): 15 mm
- zone of inhibition at 20 µg/disc (Cryptococcus gattii [19]): 18 mm
- zone of inhibition at 20 µg/disc (Cryptococcus gattii [20]): 12 mm
- inhibition [21]: 60%
- Time (Cryptococcus neoformans [22]): 9 days
- diameter of the inhibition zone (DIZ) (Cryptococcus gattii [23]): 9.5 mm
- Activity (Cryptococcus neoformans [24]): Active
- IC50 (Laccase [25]): 5.8 µM
- IC50 (Laccase [26]): 4.7 µM
- zone of inhibition at 20 µg/disc (Cryptococcus neoformans [27]): 17 mm
- Time (Cryptococcus neoformans [28]): 25 days
- Activity (Cryptococcus neoformans [29]): Dose-dependent effect
- zone of inhibition at 20 µg/disc (Cryptococcus neoformans [30]): 12 mm

Compound: [N-]=[N+]=[N-] [SODIUM AZIDE]
- IC50 [15]: 329 µM
- IC50 (Laccase [16]): 257 µM
- IC50 (Laccase [25]): 279 µM
- IC50 (Laccase [26]): 263 µM
